High-throughput results deposited in PubChem BioAssay by several laboratories.
Rows were chosen to be rich in hits. Some 1.6% of all compounds tested hit in one or more screens of this group.
GSTO1 counter: counter-screen for RBBP9 inhibitors: inhibitors of human GSTO1. inhibition, % at 5.96 µM. P78417. recombinant GSTO1, activity-based probe fluorescence polarization. 1.1% of 300,000 active. AID 1974;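 active = inhibition above the campaign mean inhibition plus 3 SD, cut at about 35% in these data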
JMJD2C inh: blocks human GASC-1 demethylase activity; GST-JMJD2C(1-420) H3K9me3 demethylation, DELFIA europium; 0.069% of 330,000 active; inhibition, % at 2.35 µM; Q9H3R0;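 active = more than half of a compound's replicate wells show inhibition beyond 50%, single wells judged on their own value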;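 note: signal counts dimethyl H3K9 product captured on neutravidin plate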
PAD4 FP inh: PAD4 (human) enzyme inhibition; Q9UM07; recombinant PAD4, RCA probe fluorescence polarization; inhibition, % at 6.36 µM; 0.41% of 330,000 active; AID 485272;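 active = percent inhibition above a cutoff equal to the mean of all tested compounds plus 3 SD, cut at about 15% in these data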
Apaf1 inhib: blocks human Apaf-1 apoptosome activity; O14727; reconstituted apoptosome caspase-3 activity, DEVD-Rh110 fluorescence; inhibition, % at 20 µM; 0.71% of 330,000 active; active = inhibition of at least 40% at 20 µM
Target sequence (O14727 whole entry, looked up): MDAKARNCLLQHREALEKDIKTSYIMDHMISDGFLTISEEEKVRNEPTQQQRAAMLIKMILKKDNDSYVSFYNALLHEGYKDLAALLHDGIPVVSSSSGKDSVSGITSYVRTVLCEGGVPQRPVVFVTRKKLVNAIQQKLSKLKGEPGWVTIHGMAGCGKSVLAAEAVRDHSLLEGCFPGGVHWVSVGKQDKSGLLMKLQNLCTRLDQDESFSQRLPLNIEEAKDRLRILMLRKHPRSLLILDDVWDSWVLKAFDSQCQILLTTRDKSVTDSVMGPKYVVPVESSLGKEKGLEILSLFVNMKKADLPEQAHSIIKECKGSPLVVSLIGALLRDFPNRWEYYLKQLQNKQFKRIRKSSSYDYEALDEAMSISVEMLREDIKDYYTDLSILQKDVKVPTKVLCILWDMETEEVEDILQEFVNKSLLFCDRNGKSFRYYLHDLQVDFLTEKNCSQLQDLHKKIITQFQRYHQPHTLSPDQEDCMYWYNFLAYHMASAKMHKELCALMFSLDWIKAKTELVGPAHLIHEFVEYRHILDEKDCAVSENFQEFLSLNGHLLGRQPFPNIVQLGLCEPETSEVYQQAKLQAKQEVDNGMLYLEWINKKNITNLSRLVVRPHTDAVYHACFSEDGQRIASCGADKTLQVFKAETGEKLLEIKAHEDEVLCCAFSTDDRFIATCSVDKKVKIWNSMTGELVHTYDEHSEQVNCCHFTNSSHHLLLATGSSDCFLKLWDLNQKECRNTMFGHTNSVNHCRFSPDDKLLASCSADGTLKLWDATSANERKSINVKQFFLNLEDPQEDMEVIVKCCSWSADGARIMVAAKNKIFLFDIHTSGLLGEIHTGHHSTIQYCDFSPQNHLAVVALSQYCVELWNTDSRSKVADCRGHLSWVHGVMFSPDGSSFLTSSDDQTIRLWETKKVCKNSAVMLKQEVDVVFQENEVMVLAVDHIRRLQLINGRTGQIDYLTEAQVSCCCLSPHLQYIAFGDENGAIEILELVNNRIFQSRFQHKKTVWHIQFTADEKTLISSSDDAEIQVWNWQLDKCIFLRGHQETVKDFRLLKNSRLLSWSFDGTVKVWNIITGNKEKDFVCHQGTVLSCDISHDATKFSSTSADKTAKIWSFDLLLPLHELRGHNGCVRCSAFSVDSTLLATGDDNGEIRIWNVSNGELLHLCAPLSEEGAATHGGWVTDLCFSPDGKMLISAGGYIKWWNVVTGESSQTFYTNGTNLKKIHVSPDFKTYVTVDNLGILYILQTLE
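Material: biochemical Apaf-1 apoptosome reconstitution. Medium: Hepes buffer, pH 7.5. Also added: cytochrome c activation, bis-DEVD rhodamine 110 substrate. Timing: 30 min compound preincubation, 50 min activation, room temperature. Measured by: rhodamine 110 fluorescence at Ex 480/Em 540 nm.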
UBC9 SUMO inh: SUMOylation inhibition | inhibition, % at 35 µM | HTRF SUMOylation assay, SAE1/SAE2 + UBC9, in vitro | 0.36% of 290,000 active | P63279; in the data active = inhibition above about 50%, passing the limit was not always enough
TDP2 inh: blocks human TDP2 phosphodiesterase activity. O95551. recombinant TDP2, T5PNP hydrolysis, p-nitrophenol absorbance 415 nm. inhibition, % at 12.8 µM. 0.34% of 370,000 active;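 active = inhibition above the mean of all tested compounds plus 3 SD, set per campaign, cut at about 25% in these data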
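test system = human TDP2 enzyme | input = TDP2 enzyme at 120 nM final | medium = 50 mM Tris-HCl pH 7.5 with Mg2+, KCl, DTT, BSA | also added = T5PNP substrate, 5 mM | times = 2 h at 37 °C | technique = epi absorbance | benchmarks = high control without enzyme, low control DMSO plus TDP2 | replication = each compound tested once, singlicate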
GSTO1 confirm: GSTO1 (human) inhibition, confirmation; shares compounds with GSTO1 counter; recombinant GSTO1, probe fluorescence polarization; inhibition, % at 5.96 µM; AID 2176; 54% of 2,400 active;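 active = inhibition above the primary screen's cutoff, its mean inhibition plus 3 SD, cut at about 35% in these data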;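 note: loss of polarization as inhibitors block binding of rhodamine sulfonate ester activity probe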
GSTO1 ABPP inh: GSTO1 (human) inhibition by gel ABPP; AID 463110; inhibition, % at 1 µM; shares compounds with GSTO1 counter; recombinant GSTO1, gel ABPP SE-Rh probe fluorescence; 30% of 130 active;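 active = inhibition of the enzyme GSTO1 above about 75%, limit read from the data; inactive = inhibition below that limit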
Of the large screens only hits and unclear results are named; the others gave an inactive call (follow-up assays come after a bar, where shown).

N#CC1=C(N)Oc2n[nH]c(-c3cccs3)c2C1c1ccoc1 (stereo not drawn)	none
COC(=O)C1CN(Cc2cn(Cc3ccccc3)nn2)CCS(=O)(=O)N1Cc1ccc(Cl)cc1 (stereo not drawn)	none (no result: GSTO1 counter, JMJD2C inh, PAD4 FP inh, Apaf1 inhib, UBC9 SUMO inh)
CC(C)c1ccc(C2/C(=C(\O)c3ccc4c(c3)OCCO4)C(=O)C(=O)N2CCN2CCOCC2)cc1 (stereo not drawn)	none
NS(=O)(=O)c1ccc2nc(NC(=O)c3ccc4c(c3)OCCO4)sc2c1	GSTO1 counter 42 | GSTO1 confirm inactive
CCOC(=O)C1CCN(C(=O)Nc2ccc3nc(-c4ccco4)c(-c4ccco4)nc3c2)CC1	GSTO1 counter 79.8, Apaf1 inhib 69.8, UBC9 SUMO inh 73.2 (no result: TDP2 inh) | GSTO1 confirm inactive
CCOC(=O)[C@]12CCCCC/C=C\1N(CCc1ccc(Cl)cc1)C(=O)[C@H]2CC(=O)N1CCCC1	none (no result: GSTO1 counter, JMJD2C inh, PAD4 FP inh, Apaf1 inhib, UBC9 SUMO inh)
Oc1ccc(/C=N/N2CCCCC2)cc1O	GSTO1 counter 40 | GSTO1 confirm inactive
COCCCNC(=O)c1ccc2c(c1)NC(=O)C(C)(C)O2	none (no result: GSTO1 counter, JMJD2C inh, PAD4 FP inh, Apaf1 inhib, UBC9 SUMO inh)
C=CCN1C=C2C(=O)C(C)(OC(=O)C3CCCC3)C(=O)C=C2C=C1c1ccsc1 (stereo not drawn)	GSTO1 counter 40.9 | GSTO1 confirm inactive
Cc1ccc(Cl)c(NC(=O)COC(=O)c2ccccc2C(=O)c2ccc(Cl)c([N+](=O)[O-])c2)c1Cl	GSTO1 counter 49.2 (no result: Apaf1 inhib) | GSTO1 confirm 52.2
Cc1ccc(C2CCC3(CCC(=O)N3CCOC(=O)Nc3ccc(F)cc3)CC2)cc1 (stereo not drawn)	none (no result: GSTO1 counter, JMJD2C inh, PAD4 FP inh, Apaf1 inhib, UBC9 SUMO inh)
O=C(CCl)Nc1ccccc1C(=O)c1ccccc1	GSTO1 counter 81.9 | GSTO1 confirm 98.5
CCOC(=O)c1c(C)[nH]c(C)c1C(=O)COC(=O)c1cccc(S(=O)(=O)NC)c1	GSTO1 counter 40 | GSTO1 confirm inactive
CC1(OC(=O)C2CCCC2)C(=O)C=C2C=C(c3ccsc3)N(C3CC3)C=C2C1=O (stereo not drawn)	GSTO1 counter 47.1 | GSTO1 confirm inactive
COc1ccc(Oc2c(Cl)cnn(-c3ccc(C(C)C)c(C)c3)c2=O)cc1	none (no result: GSTO1 counter, JMJD2C inh, PAD4 FP inh, Apaf1 inhib, UBC9 SUMO inh)
C=CCn1c(NC(=O)c2ccco2)c(S(=O)(=O)c2ccccc2)c2nc3ccccc3nc21	none (no result: GSTO1 counter, JMJD2C inh, PAD4 FP inh, Apaf1 inhib, TDP2 inh)
NS(=O)(=O)c1ccc2nc(NC(=O)c3ccc4ncsc4c3)sc2c1	none (no result: TDP2 inh)
COc1ccccc1-c1nnc(NC(=O)C(C)SC2=NCCS2)s1 (stereo not drawn)	GSTO1 counter 48 | GSTO1 confirm 62
COC(=O)CCC(=O)OC1(C)C(=O)C2=CN(Cc3ccccc3)C(c3ccc(OC)cc3)=CC2=C(Br)C1=O (stereo not drawn)	GSTO1 counter 49.6 (no result: UBC9 SUMO inh) | GSTO1 confirm inactive
O=C(CN(c1cccc([N+](=O)[O-])c1)S(=O)(=O)c1ccccc1)N(Cc1ccccc1)Cc1ccccc1	none
C=CCn1c(NC(=O)c2ccc(Br)o2)c(S(=O)(=O)c2ccccc2)c2nc3ccccc3nc21	GSTO1 counter 65.2, PAD4 FP inh 20.2, Apaf1 inhib 62.8 | GSTO1 confirm inactive
COC(=O)CCC(=O)OC1(C)C(=O)C2=CN(Cc3ccc(OC)cc3)C(c3ccc(OC)cc3)=CC2=C(Br)C1=O (stereo not drawn)	GSTO1 counter 38.0 (no result: UBC9 SUMO inh) | GSTO1 confirm 38.9
O=C(CCl)N1CCN(CC(=O)N2CCCC2)CC1	GSTO1 counter 81.7 | GSTO1 confirm 80.5 | GSTO1 ABPP inh inactive
COc1cc(/C=C2\SC(N)=NC2=O)cc(Br)c1O	GSTO1 counter 61 | GSTO1 confirm 66
Cc1ccc(S(=O)(=O)N(CC2CO2)c2cc(Cl)ccc2Cl)cc1 (stereo not drawn)	GSTO1 counter 85.0 | GSTO1 confirm 91.1 | GSTO1 ABPP inh inactive
C#CCOCCOCCOCCNc1nc(N2CCOCC2)nc(N2CCN(C(=O)[C@H](CCCCN)n3cc(CCCC)nn3)CC2)n1	none (no result: GSTO1 counter, JMJD2C inh, PAD4 FP inh, Apaf1 inhib, UBC9 SUMO inh)
CCOc1ccccc1N1CCN(C2=C(NS(=O)(=O)c3cccs3)C(=O)c3ccccc3C2=O)CC1	GSTO1 counter 63 | GSTO1 confirm inactive
C=CCN(Cc1ccccc1)C(C#CC(=C)C)Cc1ccccc1 (stereo not drawn)	none (no result: GSTO1 counter, JMJD2C inh, PAD4 FP inh, Apaf1 inhib, UBC9 SUMO inh)
CCCN1C(=S)c2ccccc2C1c1ccccc1 (stereo not drawn)	GSTO1 counter 60 | GSTO1 confirm inactive
O=C(CCl)N1CCCC1c1ccc2c(c1)OCCO2 (stereo not drawn)	GSTO1 counter 55 | GSTO1 confirm 70 | GSTO1 ABPP inh inactive
CCN(CC)P(=O)(Nc1ccc(Br)cc1)c1c(C)nn(CCC#N)c1NC(=O)c1ccc(Cl)cc1 (stereo not drawn)	GSTO1 counter 47.3 | GSTO1 confirm inactive
Cc1[nH]n(-c2ccccc2)c(=O)c1N=Nc1c(O)cc(S(=O)(=O)N(C)C)c2ccccc12	GSTO1 counter 47 (no result: UBC9 SUMO inh) | GSTO1 confirm 71
COC(CNC(=O)[C@H](Cc1ccccc1)NC(C)(C)C(=O)NC1CCCCC1)OC	none (no result: GSTO1 counter, JMJD2C inh, PAD4 FP inh, Apaf1 inhib, UBC9 SUMO inh)
CCOC(=O)NC[C@@]1(C(=O)OC)CC(=O)N(Cc2ccc(Cl)cc2)[C@@H]1c1ccc(OC)cc1	none (no result: GSTO1 counter, JMJD2C inh, PAD4 FP inh, Apaf1 inhib, UBC9 SUMO inh)
COc1ccc(C(CCN2CCCC2)c2c(OC)cc(OC)c3c(-c4ccccc4)cc(=O)oc23)cc1 (stereo not drawn)	none
